# Experimental data: ChEMBL document CHEMBL5712886, “Discovery and Characterization of GSK2801, a Selective Chemical Probe for the Bromodomains BAZ2A and BAZ2B” (J Med Chem, 2016)
# Calls of active or inactive are those of the source. No cut-off for these calls is given here.
# Assays:
# [1] = biological target: Transcription intermediary factor 1-alpha (Homo sapiens) (UniProt O15164); test: Binding affinity to biotinylated TIF1 bromodomain-1 (unknown origin) expressed in Escherichia coli at 0.2 to 1 uM by Biolayer Interferometric analysis; details: dose 0.2-1 µM
# How it was run: (§1)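 Bromodomains carrying a BirA biotin ligase targeting sequence, coexpressed with BirA in bacteria to give homogeneous in vivo biotin labelling, checked by mass spectrometry. Biotinylated proteins probed by biolayer interferometry with compound at two concentrations, 0.2 and 1.0 μM.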
# [2] = biological target: Bromodomain-containing protein 4 (Homo sapiens) (UniProt O60885); test: Binding affinity to biotinylated BRD4 bromodomain-2 (unknown origin) expressed in Escherichia coli at 0.2 to 1 uM by Biolayer Interferometric analysis; details: dose 0.2-1 µM; how it was run: as §1
# [3] = biological target: Histone acetyltransferase KAT2B (Homo sapiens) (UniProt Q92831); test: Binding affinity to biotinylated PCAF (unknown origin) expressed in Escherichia coli at 0.2 to 1 uM by Biolayer Interferometric analysis; details: dose 0.2-1 µM; how it was run: as §1
# [4] = biological target: Bromodomain-containing protein 2 (Homo sapiens) (UniProt P25440); test: Binding affinity to biotinylated BRD2 bromodomain-2 (unknown origin) expressed in Escherichia coli at 0.2 to 1 uM by Biolayer Interferometric analysis; details: dose 0.2-1 µM; how it was run: as §1
# [5] = biological target: Bromodomain testis-specific protein (Homo sapiens) (UniProt Q58F21); test: Binding affinity to biotinylated BRDT bromodomain-2 (unknown origin) expressed in Escherichia coli at 0.2 to 1 uM by Biolayer Interferometric analysis; details: dose 0.2-1 µM; how it was run: as §1
# [6] = biological target: ATPase family AAA domain-containing protein 2B (Homo sapiens) (UniProt Q9ULI0); test: Binding affinity to biotinylated KIAA1240 (unknown origin) expressed in Escherichia coli at 0.2 to 1 uM by Biolayer Interferometric analysis; details: dose 0.2-1 µM; how it was run: as §1
# [7] = biological target: Tyrosine-protein kinase BAZ1B (Homo sapiens) (UniProt Q9UIG0); test: Binding affinity to biotinylated BAZ1B (unknown origin) expressed in Escherichia coli at 0.2 to 1 uM by Biolayer Interferometric analysis; details: dose 0.2-1 µM; how it was run: as §1
# [8] = biological target: Bromodomain-containing protein 4 (Homo sapiens) (UniProt O60885); test: Binding affinity to biotinylated BRD4 bromodomain-1 (unknown origin) expressed in Escherichia coli at 0.2 to 1 uM by Biolayer Interferometric analysis; details: dose 0.2-1 µM; how it was run: as §1
# [9] = biological target: Protein polybromo-1 (Homo sapiens) (UniProt Q86U86); test: Binding affinity to biotinylated PB1 bromodomain-4 (unknown origin) expressed in Escherichia coli at 0.2 to 1 uM by Biolayer Interferometric analysis; details: dose 0.2-1 µM; how it was run: as §1
# [10] = biological target: Histone acetyltransferase p300 (Homo sapiens) (UniProt Q09472); test: Binding affinity to biotinylated EP300 (unknown origin) expressed in Escherichia coli at 0.2 to 1 uM by Biolayer Interferometric analysis; details: dose 0.2-1 µM; how it was run: as §1
# [11] = biological target: Transcription initiation factor TFIID subunit 1 (Homo sapiens) (UniProt P21675); test: Binding affinity to biotinylated TAF1 bromodomain-1 (unknown origin) expressed in Escherichia coli at 0.2 to 1 uM by Biolayer Interferometric analysis; details: dose 0.2-1 µM; how it was run: as §1
# [12] = biological target: Transcription initiation factor TFIID subunit 1 (Homo sapiens) (UniProt P21675); test: Binding affinity to biotinylated TAF1 bromodomain-2 (unknown origin) expressed in Escherichia coli at 0.2 to 1 uM by Biolayer Interferometric analysis; details: dose 0.2-1 µM; how it was run: as §1
# [13] = biological target: T1, Bromodomain-containing protein 9 (Homo sapiens) (UniProt Q9H8M2); test: Binding affinity to biotinylated C-terminal Avi/His-TEV-fused BRD9 (unknown origin) expressed in Escherichia coli by isothermal titration calorimetric analysis
# T1 sequence (whole entry): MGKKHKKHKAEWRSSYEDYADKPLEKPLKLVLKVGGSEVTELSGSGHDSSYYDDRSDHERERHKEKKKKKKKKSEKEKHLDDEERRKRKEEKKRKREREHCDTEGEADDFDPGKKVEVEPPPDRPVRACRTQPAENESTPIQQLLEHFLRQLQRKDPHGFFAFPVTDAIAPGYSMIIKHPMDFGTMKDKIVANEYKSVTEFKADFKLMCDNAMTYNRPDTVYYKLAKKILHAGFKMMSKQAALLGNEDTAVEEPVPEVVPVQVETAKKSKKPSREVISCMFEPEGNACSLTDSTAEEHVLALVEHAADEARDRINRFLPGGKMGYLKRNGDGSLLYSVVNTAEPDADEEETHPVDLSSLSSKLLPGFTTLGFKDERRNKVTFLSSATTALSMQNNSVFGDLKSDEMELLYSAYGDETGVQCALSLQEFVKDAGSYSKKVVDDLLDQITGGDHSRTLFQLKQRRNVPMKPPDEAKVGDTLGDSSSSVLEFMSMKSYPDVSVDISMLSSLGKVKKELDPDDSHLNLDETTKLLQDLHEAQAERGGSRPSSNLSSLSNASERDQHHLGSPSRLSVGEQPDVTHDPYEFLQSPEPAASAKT
# [14] = biological target: Bromodomain-containing protein 2 (Homo sapiens) (UniProt P25440); test: Binding affinity to biotinylated BRD2 bromodomain-1 (unknown origin) expressed in Escherichia coli at 0.2 to 1 uM by Biolayer Interferometric analysis; details: dose 0.2-1 µM; how it was run: as §1
# [15] = biological target: Chromatin remodeling regulator CECR2 (Homo sapiens) (UniProt Q9BXF3); test: Binding affinity to biotinylated CECR2 (unknown origin) expressed in Escherichia coli at 0.2 to 1 uM by Biolayer Interferometric analysis; details: dose 0.2-1 µM; how it was run: as §1
# [16] = biological target: Histone-lysine N-methyltransferase ASH1L (Homo sapiens) (UniProt Q9NR48); test: Binding affinity to biotinylated ASH1L bromodomain (unknown origin) expressed in Escherichia coli at 0.2 to 1 uM by Biolayer Interferometric analysis; details: dose 0.2-1 µM; how it was run: as §1
# [17] = biological target: Bromodomain-containing protein 1 (Homo sapiens) (UniProt O95696); test: Binding affinity to biotinylated BRD1 (unknown origin) expressed in Escherichia coli at 0.2 to 1 uM by Biolayer Interferometric analysis; details: dose 0.2-1 µM; how it was run: as §1
# [18] = biological target: PH-interacting protein (Homo sapiens) (UniProt Q8WWQ0); test: Binding affinity to biotinylated PHIP (unknown origin) expressed in Escherichia coli at 0.2 to 1 uM by Biolayer Interferometric analysis; details: dose 0.2-1 µM; how it was run: as §1
# [19] = biological target: Protein polybromo-1 (Homo sapiens) (UniProt Q86U86); test: Binding affinity to biotinylated PB1 bromodomain-5 (unknown origin) expressed in Escherichia coli at 0.2 to 1 uM by Biolayer Interferometric analysis; details: dose 0.2-1 µM; how it was run: as §1
# [20] = biological target: ATPase family AAA domain-containing protein 2 (Homo sapiens) (UniProt Q6PL18); test: Binding affinity to biotinylated ATAD2 (unknown origin) expressed in Escherichia coli at 0.2 to 1 uM by Biolayer Interferometric analysis; details: dose 0.2-1 µM; how it was run: as §1
# [21] = biological target: Bromodomain-containing protein 3 (Homo sapiens) (UniProt Q15059); test: Binding affinity to biotinylated BRD3 bromodomain-1 (unknown origin) expressed in Escherichia coli at 0.2 to 1 uM by Biolayer Interferometric analysis; details: dose 0.2-1 µM; how it was run: as §1
# [22] = biological target: Transcription initiation factor TFIID subunit 1-like (Homo sapiens) (UniProt Q8IZX4); test: Binding affinity to biotinylated TAF1L bromodomain-1 (unknown origin) expressed in Escherichia coli at 0.2 to 1 uM by Biolayer Interferometric analysis; details: dose 0.2-1 µM; how it was run: as §1
# [23] = biological target: Nucleosome-remodeling factor subunit BPTF (Homo sapiens) (UniProt Q12830); test: Binding affinity to biotinylated FALZ (unknown origin) expressed in Escherichia coli at 0.2 to 1 uM by Biolayer Interferometric analysis; details: dose 0.2-1 µM; how it was run: as §1
# [24] = biological target: Protein polybromo-1 (Homo sapiens) (UniProt Q86U86); test: Binding affinity to biotinylated PB1 bromodomain-1 (unknown origin) expressed in Escherichia coli at 0.2 to 1 uM by Biolayer Interferometric analysis; details: dose 0.2-1 µM; how it was run: as §1
# [25] = biological target: Bromodomain and WD repeat-containing protein 1 (Homo sapiens) (UniProt Q9NSI6); test: Binding affinity to biotinylated WDR9 (unknown origin) expressed in Escherichia coli at 0.2 to 1 uM by Biolayer Interferometric analysis; details: dose 0.2-1 µM; how it was run: as §1
# [26] = biological target: Bromodomain testis-specific protein (Homo sapiens) (UniProt Q58F21); test: Binding affinity to biotinylated BRDT bromodomain-1 (unknown origin) expressed in Escherichia coli at 0.2 to 1 uM by Biolayer Interferometric analysis; details: dose 0.2-1 µM; how it was run: as §1
# [27] = biological target: Transcription intermediary factor 1-beta (Homo sapiens) (UniProt Q13263); test: Binding affinity to biotinylated TRIM28 (unknown origin) expressed in Escherichia coli at 0.2 to 1 uM by Biolayer Interferometric analysis; details: dose 0.2-1 µM; how it was run: as §1
# [28] = biological target: Bromodomain-containing protein 7 (Homo sapiens) (UniProt Q9NPI1); test: Binding affinity to biotinylated BRD7 (unknown origin) expressed in Escherichia coli at 0.2 to 1 uM by Biolayer Interferometric analysis; details: dose 0.2-1 µM; how it was run: as §1
# [29] = biological target: Peregrin (Homo sapiens) (UniProt P55201); test: Binding affinity to biotinylated BRPF1 bromodomain-1 (unknown origin) expressed in Escherichia coli at 0.2 to 1 uM by Biolayer Interferometric analysis; details: dose 0.2-1 µM; how it was run: as §1
# [30] = biological target: Nuclear body protein SP140 (Homo sapiens) (UniProt Q13342); test: Binding affinity to biotinylated SP140 (unknown origin) expressed in Escherichia coli at 0.2 to 1 uM by Biolayer Interferometric analysis; details: dose 0.2-1 µM; how it was run: as §1
# [31] = biological target: SWI/SNF-related matrix-associated actin-dependent regulator of chromatin subfamily A member 4 (Homo sapiens, UniProt P51532); test: Binding affinity to biotinylated SMARCA4 (unknown origin) expressed in Escherichia coli at 0.2 to 1 uM by Biolayer Interferometric analysis; details: dose 0.2-1 µM; how it was run: as §1
# [32] = biological target: Histone acetyltransferase KAT2A (Homo sapiens) (UniProt Q92830); test: Binding affinity to biotinylated GCN5L2 (unknown origin) expressed in Escherichia coli at 0.2 to 1 uM by Biolayer Interferometric analysis; details: dose 0.2-1 µM; how it was run: as §1
# [33] = biological target: CREB-binding protein (Homo sapiens) (UniProt Q92793); test: Binding affinity to biotinylated CREBBP (unknown origin) expressed in Escherichia coli at 0.2 to 1 uM by Biolayer Interferometric analysis; details: dose 0.2-1 µM; how it was run: as §1
# [34] = biological target: Protein polybromo-1 (Homo sapiens) (UniProt Q86U86); test: Binding affinity to biotinylated PB1 bromodomain-2 (unknown origin) expressed in Escherichia coli at 0.2 to 1 uM by Biolayer Interferometric analysis; details: dose 0.2-1 µM; how it was run: as §1
# [35] = biological target: SWI/SNF-related matrix-associated actin-dependent regulator of chromatin subfamily A member 2 (Homo sapiens, UniProt P51531); test: Binding affinity to biotinylated SMARCA2 (unknown origin) expressed in Escherichia coli at 0.2 to 1 uM by Biolayer Interferometric analysis; details: dose 0.2-1 µM; how it was run: as §1
# [36] = biological target: Bromodomain and WD repeat-containing protein 3 (Homo sapiens) (UniProt Q6RI45); test: Binding affinity to biotinylated BRWD3 bromodomain-2 (unknown origin) expressed in Escherichia coli at 0.2 to 1 uM by Biolayer Interferometric analysis; details: dose 0.2-1 µM; how it was run: as §1
# [37] = biological target: Bromodomain-containing protein 3 (Homo sapiens) (UniProt Q15059); test: Binding affinity to biotinylated BRD3 bromodomain-2 (unknown origin) expressed in Escherichia coli at 0.2 to 1 uM by Biolayer Interferometric analysis; details: dose 0.2-1 µM; how it was run: as §1
# [38] = biological target: T1, Bromodomain-containing protein 9 (Homo sapiens); test: Binding affinity to biotinylated BRD9 (unknown origin) expressed in Escherichia coli at 0.2 to 1 uM by Biolayer Interferometric analysis; details: dose 0.2-1 µM; how it was run: as §1
# [39] = biological target: Protein polybromo-1 (Homo sapiens) (UniProt Q86U86); test: Binding affinity to biotinylated PB1 bromodomain-6 (unknown origin) expressed in Escherichia coli at 0.2 to 1 uM by Biolayer Interferometric analysis; details: dose 0.2-1 µM; how it was run: as §1
# Chain of Protein polybromo-1 (Homo sapiens) (Q86U86 whole entry, the tested form may be a part): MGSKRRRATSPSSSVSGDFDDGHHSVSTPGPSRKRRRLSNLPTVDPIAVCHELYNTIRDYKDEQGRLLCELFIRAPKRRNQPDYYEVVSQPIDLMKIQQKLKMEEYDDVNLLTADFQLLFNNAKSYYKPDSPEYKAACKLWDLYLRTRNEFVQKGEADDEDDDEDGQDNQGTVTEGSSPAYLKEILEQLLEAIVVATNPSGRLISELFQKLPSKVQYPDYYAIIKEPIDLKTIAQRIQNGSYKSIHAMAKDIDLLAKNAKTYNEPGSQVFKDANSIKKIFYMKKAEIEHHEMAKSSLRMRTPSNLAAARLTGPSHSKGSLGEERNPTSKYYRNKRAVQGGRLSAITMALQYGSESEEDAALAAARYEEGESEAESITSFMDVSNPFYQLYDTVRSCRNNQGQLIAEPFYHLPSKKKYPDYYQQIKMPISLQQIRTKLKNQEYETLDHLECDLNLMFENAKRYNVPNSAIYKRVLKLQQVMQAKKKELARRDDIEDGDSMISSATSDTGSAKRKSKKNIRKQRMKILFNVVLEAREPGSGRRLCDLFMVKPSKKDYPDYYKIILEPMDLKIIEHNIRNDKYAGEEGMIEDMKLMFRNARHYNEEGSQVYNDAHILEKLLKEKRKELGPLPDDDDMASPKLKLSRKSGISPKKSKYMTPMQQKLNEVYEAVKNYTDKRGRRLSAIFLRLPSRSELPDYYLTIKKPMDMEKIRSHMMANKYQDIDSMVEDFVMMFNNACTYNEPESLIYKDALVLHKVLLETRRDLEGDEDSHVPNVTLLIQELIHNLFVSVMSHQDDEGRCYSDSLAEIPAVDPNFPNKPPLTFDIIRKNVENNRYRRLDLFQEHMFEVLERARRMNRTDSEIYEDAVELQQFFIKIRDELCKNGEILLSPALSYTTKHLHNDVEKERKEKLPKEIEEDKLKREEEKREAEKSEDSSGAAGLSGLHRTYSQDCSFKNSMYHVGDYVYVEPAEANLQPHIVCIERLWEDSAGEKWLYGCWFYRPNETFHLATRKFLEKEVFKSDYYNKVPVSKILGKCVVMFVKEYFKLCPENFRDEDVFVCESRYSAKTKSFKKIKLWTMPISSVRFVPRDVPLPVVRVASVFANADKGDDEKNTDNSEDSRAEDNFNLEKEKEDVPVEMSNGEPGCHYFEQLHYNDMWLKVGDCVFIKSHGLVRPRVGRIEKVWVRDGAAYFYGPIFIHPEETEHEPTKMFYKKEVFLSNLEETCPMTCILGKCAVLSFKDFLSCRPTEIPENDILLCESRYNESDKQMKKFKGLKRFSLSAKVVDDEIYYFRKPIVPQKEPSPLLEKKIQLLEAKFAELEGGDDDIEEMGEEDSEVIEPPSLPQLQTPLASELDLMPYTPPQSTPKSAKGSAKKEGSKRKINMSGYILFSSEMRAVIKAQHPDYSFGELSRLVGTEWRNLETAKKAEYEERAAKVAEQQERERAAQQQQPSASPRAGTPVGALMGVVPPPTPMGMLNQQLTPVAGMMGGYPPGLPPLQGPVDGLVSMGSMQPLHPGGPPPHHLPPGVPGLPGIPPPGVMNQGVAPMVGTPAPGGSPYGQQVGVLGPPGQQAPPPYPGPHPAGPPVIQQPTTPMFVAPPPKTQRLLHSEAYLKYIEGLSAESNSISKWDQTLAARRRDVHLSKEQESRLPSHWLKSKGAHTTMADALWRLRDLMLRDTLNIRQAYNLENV
# Chain of Transcription initiation factor TFIID subunit 1 (Homo sapiens) (P21675 whole entry, the tested form may be a part): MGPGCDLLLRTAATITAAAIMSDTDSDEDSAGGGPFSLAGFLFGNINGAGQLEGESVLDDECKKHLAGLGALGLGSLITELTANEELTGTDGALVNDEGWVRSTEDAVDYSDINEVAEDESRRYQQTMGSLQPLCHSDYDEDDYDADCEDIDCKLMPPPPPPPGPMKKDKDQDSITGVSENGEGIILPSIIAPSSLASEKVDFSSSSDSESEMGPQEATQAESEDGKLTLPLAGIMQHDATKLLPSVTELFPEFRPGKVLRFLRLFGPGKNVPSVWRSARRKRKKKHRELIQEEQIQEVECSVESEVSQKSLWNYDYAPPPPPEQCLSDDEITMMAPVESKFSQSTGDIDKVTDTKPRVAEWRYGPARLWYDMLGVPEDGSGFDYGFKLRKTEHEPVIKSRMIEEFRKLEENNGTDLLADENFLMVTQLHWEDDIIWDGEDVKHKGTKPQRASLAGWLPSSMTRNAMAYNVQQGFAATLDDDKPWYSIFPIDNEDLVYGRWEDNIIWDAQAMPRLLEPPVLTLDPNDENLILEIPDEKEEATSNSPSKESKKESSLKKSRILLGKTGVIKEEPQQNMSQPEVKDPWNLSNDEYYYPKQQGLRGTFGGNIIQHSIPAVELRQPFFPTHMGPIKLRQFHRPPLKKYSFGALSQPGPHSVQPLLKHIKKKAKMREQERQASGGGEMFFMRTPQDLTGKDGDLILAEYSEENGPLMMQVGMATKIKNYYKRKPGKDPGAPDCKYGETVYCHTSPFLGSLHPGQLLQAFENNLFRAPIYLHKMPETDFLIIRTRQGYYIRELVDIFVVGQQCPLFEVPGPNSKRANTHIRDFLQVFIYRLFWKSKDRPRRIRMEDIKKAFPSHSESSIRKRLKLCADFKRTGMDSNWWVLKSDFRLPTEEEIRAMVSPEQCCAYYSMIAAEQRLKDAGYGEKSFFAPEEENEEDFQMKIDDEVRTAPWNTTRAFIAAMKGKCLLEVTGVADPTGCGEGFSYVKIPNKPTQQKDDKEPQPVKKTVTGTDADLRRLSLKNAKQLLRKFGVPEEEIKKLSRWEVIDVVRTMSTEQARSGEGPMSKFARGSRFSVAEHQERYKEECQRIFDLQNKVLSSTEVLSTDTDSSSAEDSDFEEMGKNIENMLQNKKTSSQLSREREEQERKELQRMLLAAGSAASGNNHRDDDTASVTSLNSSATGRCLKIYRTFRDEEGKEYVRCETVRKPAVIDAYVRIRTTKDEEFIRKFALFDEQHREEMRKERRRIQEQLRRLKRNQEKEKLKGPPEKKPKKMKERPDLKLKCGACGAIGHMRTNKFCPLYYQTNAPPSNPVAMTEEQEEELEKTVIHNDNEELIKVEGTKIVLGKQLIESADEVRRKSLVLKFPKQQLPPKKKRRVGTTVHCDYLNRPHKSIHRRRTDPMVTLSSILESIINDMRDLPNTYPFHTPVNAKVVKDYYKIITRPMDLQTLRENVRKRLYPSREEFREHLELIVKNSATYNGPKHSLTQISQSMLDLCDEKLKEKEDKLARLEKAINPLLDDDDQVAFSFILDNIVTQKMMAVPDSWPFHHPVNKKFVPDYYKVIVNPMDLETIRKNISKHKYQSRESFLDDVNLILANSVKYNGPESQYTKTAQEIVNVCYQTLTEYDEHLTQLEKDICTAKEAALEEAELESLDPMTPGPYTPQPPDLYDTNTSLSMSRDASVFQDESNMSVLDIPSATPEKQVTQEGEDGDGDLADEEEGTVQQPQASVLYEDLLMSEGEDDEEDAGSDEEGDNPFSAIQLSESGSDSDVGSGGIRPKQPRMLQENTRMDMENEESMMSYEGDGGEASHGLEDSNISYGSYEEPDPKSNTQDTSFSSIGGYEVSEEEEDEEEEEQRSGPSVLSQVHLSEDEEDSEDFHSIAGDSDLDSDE
# Chain of Bromodomain-containing protein 3 (Homo sapiens) (Q15059 2-726 limits assumed): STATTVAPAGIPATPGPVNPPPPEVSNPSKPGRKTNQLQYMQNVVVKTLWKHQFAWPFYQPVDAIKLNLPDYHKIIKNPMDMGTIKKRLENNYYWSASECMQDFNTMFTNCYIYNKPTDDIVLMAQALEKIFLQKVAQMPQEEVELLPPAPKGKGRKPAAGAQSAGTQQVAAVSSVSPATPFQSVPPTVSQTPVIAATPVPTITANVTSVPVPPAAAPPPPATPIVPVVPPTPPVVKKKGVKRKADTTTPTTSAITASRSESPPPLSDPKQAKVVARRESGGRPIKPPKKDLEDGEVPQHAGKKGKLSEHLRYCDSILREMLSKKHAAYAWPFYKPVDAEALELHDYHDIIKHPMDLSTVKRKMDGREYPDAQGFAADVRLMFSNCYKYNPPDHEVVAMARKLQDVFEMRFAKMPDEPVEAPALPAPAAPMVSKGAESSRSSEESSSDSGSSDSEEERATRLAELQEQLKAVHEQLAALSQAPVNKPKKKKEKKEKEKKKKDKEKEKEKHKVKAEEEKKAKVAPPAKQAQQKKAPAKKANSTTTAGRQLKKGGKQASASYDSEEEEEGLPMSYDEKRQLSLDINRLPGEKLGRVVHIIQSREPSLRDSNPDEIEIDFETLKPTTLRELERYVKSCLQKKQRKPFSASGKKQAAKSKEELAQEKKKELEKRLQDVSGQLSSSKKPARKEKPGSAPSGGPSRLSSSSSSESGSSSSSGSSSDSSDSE
# Chain of Bromodomain-containing protein 2 (Homo sapiens) (P25440 whole entry, looked up): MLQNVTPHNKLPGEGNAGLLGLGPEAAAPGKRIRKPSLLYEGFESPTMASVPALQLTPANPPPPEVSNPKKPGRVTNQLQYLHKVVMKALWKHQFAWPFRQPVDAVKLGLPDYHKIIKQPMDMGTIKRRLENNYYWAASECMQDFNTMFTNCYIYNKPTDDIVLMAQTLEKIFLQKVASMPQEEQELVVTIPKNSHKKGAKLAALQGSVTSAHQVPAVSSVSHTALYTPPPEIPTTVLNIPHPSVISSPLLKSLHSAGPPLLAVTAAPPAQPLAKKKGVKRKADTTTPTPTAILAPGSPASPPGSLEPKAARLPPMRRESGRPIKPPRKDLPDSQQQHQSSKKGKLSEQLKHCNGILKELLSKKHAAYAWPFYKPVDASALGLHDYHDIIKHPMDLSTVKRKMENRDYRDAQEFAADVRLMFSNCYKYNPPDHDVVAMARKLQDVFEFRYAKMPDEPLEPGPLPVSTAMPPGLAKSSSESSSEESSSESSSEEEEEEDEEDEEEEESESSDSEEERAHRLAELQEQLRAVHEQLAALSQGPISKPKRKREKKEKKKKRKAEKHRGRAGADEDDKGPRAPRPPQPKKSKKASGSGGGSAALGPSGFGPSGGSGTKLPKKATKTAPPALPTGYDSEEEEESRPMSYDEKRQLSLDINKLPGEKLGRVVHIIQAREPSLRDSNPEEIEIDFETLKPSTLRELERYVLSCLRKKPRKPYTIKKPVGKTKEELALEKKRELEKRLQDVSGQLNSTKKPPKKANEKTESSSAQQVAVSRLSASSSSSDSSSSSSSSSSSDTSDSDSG
smiles,measurement,setting,value
CCCOc1ccn2c(C(C)=O)cc(-c3ccccc3S(C)(=O)=O)c2c1,Activity,[1],inactive
same,Activity,[2],inactive
same,Activity,[3],inactive
same,Activity,[4],inactive
same,Activity,[5],inactive
same,Activity,[6],inactive
same,Activity,[7],inactive
same,Activity,[8],inactive
same,Activity,[9],inactive
same,Activity,[10],inactive
same,Activity,[11],inactive
same,Activity,[12],inactive
same,Kb,[13],0.826 10^6/M
same,Activity,[14],inactive
same,Activity,[15],inactive
same,Activity,[16],inactive
same,Activity,[17],inactive
same,Activity,[18],inactive
same,Activity,[19],inactive
same,Activity,[20],inactive
same,Activity,[21],inactive
same,Activity,[22],inactive
same,Activity,[23],inactive
same,Activity,[24],inactive
same,Activity,[25],inactive
same,Activity,[26],inactive
same,Activity,[27],inactive
same,Activity,[28],inactive
same,Activity,[29],inactive
same,Activity,[30],inactive
same,Activity,[31],inactive
same,Activity,[32],inactive
same,Activity,[33],inactive
same,Activity,[34],inactive
same,Activity,[35],inactive
same,Activity,[36],inactive
same,Activity,[37],inactive
same,Activity,[38],Active
same,Activity,[39],inactive
